In test [1] the target is 5-hydroxytryptamine receptor 2A (Homo sapiens, UniProt P28223). The experiment in a line: Binding affinity for human 5-hydroxytryptamine 2A receptor. In a few lines: (§1)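 Radioligand displacement binding on cloned human receptors. Each determination lies within 0.3 log units of the mean.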
The target in test [2] is 5-hydroxytryptamine receptor 6 (Homo sapiens, UniProt P50406). The experiment in a line: Binding affinity for human 5-hydroxytryptamine 6 receptor.
The target in test [3] is T1, 5-hydroxytryptamine receptor 2C (Homo sapiens, UniProt P28335).
T1 sequence (P28335 whole entry): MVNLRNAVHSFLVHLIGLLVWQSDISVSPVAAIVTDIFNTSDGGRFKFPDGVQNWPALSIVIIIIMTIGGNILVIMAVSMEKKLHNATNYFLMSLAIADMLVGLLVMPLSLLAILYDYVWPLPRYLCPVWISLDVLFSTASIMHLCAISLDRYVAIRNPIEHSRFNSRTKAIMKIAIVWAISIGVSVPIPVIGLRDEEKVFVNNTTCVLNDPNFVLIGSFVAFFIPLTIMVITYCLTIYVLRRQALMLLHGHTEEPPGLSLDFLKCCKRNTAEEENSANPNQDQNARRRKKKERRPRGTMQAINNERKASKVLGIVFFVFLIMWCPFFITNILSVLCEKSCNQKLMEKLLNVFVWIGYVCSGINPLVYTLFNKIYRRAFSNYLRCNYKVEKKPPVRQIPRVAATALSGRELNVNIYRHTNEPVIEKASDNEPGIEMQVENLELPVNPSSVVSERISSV
The experiment in a line: Binding affinity for human 5-hydroxytryptamine 2C receptor. In a few lines:
as §1

Test [4] addresses T2, 5-hydroxytryptamine receptor 1B (Homo sapiens, UniProt P28222). The experiment in a line: Intrinsic activity for human 5-hydroxytryptamine 1B receptor in [35S]GTP-gamma-S, assay. It is filed as functional. In outline: (§2)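 [35S]GTPγS binding in recombinant cells with high receptor density expressing the human receptor. Ten-point half-log serial dilution gives the concentration–response. Intrinsic activity is expressed relative to the maximal response of the endogenous agonist 5-HT.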

Test [5] addresses T3, D(4) dopamine receptor (Homo sapiens, UniProt P21917).
T3 sequence (P21917 whole entry): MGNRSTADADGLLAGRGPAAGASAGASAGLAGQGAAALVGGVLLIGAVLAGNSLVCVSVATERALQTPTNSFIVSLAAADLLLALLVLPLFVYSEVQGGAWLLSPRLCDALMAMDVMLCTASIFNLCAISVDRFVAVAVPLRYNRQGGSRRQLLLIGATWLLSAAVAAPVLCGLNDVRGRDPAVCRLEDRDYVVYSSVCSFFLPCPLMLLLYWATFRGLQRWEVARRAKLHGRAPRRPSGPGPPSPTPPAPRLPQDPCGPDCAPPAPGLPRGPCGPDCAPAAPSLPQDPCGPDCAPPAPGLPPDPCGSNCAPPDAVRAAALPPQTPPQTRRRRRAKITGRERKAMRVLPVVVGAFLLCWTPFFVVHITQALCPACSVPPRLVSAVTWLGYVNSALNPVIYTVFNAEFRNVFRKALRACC
Description: Binding affinity for human dopamine receptor D4.

For test [6], the target named is T4, 5-hydroxytryptamine receptor 1D (Homo sapiens, UniProt P28221). The experiment in a line: Displacement of [3H]5-HT from human 5-hydroxytryptamine 1D receptor expressed in CHO cells. Type of test: cell-based. In a few lines:
(§3)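 Radioligand displacement binding on membranes of cloned human receptors. Each determination lies within 0.3 log units of the mean.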

Test [7] deals with T5, 5-hydroxytryptamine receptor 1A (Homo sapiens) (UniProt P08908).
T5 sequence (whole entry): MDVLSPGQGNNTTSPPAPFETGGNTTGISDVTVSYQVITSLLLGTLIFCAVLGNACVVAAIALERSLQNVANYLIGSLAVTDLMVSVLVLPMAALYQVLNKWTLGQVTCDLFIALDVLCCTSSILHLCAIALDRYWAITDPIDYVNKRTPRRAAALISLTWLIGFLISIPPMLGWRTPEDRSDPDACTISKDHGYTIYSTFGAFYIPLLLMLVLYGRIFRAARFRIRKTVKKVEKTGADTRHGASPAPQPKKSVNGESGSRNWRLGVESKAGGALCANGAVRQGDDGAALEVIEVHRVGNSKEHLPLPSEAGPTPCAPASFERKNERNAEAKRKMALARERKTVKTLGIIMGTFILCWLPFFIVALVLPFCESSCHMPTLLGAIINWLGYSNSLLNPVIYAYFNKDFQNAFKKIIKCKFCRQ
Description: Intrinsic activity for human 5-hydroxytryptamine 1A receptor in [35S]GTP-gamma-S, assay; […]. It is filed as functional. In a few lines: as §2
For orientation: GTPγS resists hydrolysis and so accumulates on activated G proteins.

Test [8] addresses Beta-2 adrenergic receptor (Homo sapiens, UniProt P07550). The experiment in a line: Binding affinity for human beta-2 adrenergic receptor.
Test [9] concerns the target 5-hydroxytryptamine receptor 2B (Homo sapiens, UniProt P41595). Description: Binding affinity for human 5-hydroxytryptamine 2B receptor.
Test [10] has as its target 5-hydroxytryptamine receptor 5A (Homo sapiens, UniProt P47898). The experiment in a line: Binding affinity for human 5-hydroxytryptamine 5A receptor. In a few lines:
as §1

For test [11], the target named is Serotonin 1 receptors; 5-HT1B & 5-HT1D (Homo sapiens) (UniProt P28222+P28221). The experiment in a line: Selectivity for human 5-hydroxytryptamine 1D receptor over 5-hydroxytryptamine 1B receptor. It is filed as protein assay.
In test [12] the target is Sodium-dependent serotonin transporter (Rattus norvegicus, UniProt P31652). Description: Inhibition of [3H]5-HT binding to serotonin transporter in rat cortical synaptosomes. It is filed as subcellular, Brain. In outline:
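Radioligand binding to serotonin transporter in rat cortical synaptosomes. Each determination lies within 0.3 log units of the mean.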

Test [13] deals with T2, 5-hydroxytryptamine receptor 1B. Description: Displacement of [3H]5-HT from human 5-hydroxytryptamine 1B receptor expressed in CHO cells. Type of test: cell-based. In outline: as §3
A general note: Displacement assays read how much labelled ligand stays bound in the presence of the test substance.

For test [14], the target named is T4, 5-hydroxytryptamine receptor 1D.
Test [15] addresses T6, 5-hydroxytryptamine receptor 1F (Homo sapiens, UniProt P30939).
T6 sequence (P30939 whole entry): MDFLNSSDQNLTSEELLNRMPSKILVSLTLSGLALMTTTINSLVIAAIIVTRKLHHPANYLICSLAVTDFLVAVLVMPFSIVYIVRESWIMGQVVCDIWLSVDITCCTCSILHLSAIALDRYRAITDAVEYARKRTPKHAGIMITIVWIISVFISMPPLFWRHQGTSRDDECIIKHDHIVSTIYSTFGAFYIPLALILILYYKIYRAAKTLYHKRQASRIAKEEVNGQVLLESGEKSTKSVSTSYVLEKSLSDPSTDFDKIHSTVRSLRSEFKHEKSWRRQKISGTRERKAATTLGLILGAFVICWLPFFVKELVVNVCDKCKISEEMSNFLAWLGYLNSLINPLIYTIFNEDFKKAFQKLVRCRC
Description: Binding affinity for human 5-hydroxytryptamine 1F receptor.

The target of test [16] is 5-hydroxytryptamine receptor 7 (Homo sapiens, UniProt P34969). Description: Binding affinity for human 5-hydroxytryptamine 7 receptor.
The target of test [17] is 5-hydroxytryptamine receptor 4 (Homo sapiens, UniProt Q13639). Description: Binding affinity for human 5-hydroxytryptamine 4 receptor.
For test [18], the target named is T7, 5-hydroxytryptamine receptor 1A (Homo sapiens, UniProt P08908).
T7 sequence (P08908 whole entry): T5 sequence (whole entry)
The experiment in a line: Displacement of [3H]WAY-100635 from human 5-hydroxytryptamine 1A receptor expressed in CHO cells. It is filed as cell-based. In outline:
as §3

Test [19] deals with 5-hydroxytryptamine receptor 1E (Homo sapiens, UniProt P28566). Description: Binding affinity for human 5-hydroxytryptamine 1E receptor.
Test [20] deals with D(3) dopamine receptor (Homo sapiens, UniProt P35462). Description: Binding affinity for human dopamine receptor D3.
The target of test [21] is D(2) dopamine receptor (Homo sapiens, UniProt P14416). The experiment in a line: Binding affinity for human dopamine receptor D2.
The target of test [22] is T8, Alpha-1B adrenergic receptor (Homo sapiens, UniProt P35368).
T8 sequence (P35368 whole entry): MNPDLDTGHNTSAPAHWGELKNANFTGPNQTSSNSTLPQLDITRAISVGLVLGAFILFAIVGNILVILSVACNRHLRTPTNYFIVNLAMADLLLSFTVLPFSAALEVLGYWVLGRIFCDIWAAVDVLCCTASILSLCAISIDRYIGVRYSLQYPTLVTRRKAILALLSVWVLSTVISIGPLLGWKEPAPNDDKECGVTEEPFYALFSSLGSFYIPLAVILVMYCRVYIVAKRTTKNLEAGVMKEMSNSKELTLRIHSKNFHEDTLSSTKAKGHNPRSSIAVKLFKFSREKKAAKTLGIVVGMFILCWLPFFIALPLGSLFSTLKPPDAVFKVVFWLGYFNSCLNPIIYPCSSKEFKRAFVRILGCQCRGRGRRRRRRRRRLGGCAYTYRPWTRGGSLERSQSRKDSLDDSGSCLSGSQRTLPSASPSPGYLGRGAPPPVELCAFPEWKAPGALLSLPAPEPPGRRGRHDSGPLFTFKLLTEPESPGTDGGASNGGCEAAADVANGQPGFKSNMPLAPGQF
The experiment in a line: Binding affinity for human alpha-1B adrenergic receptor.

These results are taken from ChEMBL document CHEMBL1139504, “Discovery of the first potent, selective 5-hydroxytryptamine1D receptor antagonist” (J Med Chem, 2005).

T4 sequence (P28221 whole entry): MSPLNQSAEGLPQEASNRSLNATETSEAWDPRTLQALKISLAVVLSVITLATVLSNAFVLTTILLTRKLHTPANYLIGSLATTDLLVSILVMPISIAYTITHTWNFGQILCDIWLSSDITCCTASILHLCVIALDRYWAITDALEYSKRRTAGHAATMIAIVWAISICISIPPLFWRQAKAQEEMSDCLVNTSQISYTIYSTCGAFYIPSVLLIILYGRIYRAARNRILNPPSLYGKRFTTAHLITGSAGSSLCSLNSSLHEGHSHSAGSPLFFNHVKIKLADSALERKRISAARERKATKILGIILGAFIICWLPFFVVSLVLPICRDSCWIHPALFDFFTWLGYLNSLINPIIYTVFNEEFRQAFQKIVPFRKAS
T2 sequence (P28222 whole entry): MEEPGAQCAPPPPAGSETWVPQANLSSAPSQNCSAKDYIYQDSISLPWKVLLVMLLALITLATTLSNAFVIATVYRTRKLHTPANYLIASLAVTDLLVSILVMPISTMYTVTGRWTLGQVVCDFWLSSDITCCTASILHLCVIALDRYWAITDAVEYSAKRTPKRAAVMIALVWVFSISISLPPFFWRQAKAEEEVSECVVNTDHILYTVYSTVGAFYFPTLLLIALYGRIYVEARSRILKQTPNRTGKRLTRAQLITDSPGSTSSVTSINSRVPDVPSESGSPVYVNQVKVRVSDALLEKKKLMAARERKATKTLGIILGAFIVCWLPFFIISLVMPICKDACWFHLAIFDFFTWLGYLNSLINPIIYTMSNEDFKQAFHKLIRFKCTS
Chain of 5-hydroxytryptamine receptor 6 (P50406 whole entry): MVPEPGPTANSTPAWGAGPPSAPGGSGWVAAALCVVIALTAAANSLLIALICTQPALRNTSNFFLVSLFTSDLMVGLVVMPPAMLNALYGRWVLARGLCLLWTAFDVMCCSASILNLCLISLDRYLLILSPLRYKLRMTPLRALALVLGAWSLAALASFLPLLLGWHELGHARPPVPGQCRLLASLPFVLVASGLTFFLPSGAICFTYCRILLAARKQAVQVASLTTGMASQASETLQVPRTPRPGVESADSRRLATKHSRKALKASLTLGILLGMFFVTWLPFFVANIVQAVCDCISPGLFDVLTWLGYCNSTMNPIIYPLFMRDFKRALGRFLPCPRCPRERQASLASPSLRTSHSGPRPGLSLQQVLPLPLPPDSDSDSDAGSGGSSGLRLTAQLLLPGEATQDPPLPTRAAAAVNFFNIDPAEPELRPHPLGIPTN
Chain of Sodium-dependent serotonin transporter (P31652 whole entry): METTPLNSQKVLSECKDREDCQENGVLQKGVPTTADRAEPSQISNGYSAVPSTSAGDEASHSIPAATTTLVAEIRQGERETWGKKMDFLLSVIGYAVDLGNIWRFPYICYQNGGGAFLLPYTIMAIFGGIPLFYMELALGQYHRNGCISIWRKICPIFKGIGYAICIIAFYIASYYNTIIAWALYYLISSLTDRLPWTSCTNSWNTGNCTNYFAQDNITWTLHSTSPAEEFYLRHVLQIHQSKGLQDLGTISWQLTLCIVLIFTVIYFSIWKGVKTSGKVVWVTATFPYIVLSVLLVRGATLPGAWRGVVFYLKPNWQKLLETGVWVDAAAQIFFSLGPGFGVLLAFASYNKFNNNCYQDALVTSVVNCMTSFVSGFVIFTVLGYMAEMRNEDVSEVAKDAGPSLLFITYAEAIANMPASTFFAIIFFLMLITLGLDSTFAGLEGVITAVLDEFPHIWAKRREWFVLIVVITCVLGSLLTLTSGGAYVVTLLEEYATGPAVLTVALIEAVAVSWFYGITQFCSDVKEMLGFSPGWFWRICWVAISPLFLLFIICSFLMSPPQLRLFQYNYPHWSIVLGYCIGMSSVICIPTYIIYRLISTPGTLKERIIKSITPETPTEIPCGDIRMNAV
Chain of Beta-2 adrenergic receptor (P07550 whole entry): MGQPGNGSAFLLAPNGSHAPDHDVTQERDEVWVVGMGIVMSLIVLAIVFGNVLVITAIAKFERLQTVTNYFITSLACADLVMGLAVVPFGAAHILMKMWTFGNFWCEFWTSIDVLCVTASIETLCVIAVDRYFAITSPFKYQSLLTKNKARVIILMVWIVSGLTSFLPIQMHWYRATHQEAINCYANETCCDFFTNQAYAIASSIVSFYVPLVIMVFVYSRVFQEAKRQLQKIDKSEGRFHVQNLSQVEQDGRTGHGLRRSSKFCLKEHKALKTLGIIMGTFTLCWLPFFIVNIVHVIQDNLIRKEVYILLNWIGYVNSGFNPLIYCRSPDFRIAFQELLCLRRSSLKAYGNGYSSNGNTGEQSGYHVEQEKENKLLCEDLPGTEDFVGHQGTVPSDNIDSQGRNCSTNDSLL
Chain of 5-hydroxytryptamine receptor 4 (Q13639 whole entry): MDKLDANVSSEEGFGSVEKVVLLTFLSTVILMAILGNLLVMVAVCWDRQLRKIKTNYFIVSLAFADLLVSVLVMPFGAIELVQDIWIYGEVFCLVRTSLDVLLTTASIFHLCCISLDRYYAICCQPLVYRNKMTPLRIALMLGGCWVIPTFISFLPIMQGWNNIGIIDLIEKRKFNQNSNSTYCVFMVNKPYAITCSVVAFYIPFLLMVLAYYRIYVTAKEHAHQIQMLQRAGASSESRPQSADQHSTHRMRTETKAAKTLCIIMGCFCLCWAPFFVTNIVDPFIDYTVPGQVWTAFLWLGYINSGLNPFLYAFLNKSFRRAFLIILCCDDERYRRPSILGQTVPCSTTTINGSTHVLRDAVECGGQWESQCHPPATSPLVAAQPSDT
Chain of 5-hydroxytryptamine receptor 2A (P28223 whole entry): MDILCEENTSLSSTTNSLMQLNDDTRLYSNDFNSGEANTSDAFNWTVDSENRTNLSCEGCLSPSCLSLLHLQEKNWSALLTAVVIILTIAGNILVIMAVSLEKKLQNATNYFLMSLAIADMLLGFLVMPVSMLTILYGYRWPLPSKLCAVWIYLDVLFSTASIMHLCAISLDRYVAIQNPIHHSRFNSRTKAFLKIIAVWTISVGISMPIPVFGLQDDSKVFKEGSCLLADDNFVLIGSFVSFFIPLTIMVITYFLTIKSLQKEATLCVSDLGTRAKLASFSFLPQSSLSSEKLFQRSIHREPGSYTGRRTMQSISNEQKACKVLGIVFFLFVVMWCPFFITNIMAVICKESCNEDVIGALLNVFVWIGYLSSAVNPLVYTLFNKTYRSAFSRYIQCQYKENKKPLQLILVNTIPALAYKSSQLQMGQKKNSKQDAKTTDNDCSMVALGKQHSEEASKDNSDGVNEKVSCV
Chain of 5-hydroxytryptamine receptor 2B (P41595 whole entry): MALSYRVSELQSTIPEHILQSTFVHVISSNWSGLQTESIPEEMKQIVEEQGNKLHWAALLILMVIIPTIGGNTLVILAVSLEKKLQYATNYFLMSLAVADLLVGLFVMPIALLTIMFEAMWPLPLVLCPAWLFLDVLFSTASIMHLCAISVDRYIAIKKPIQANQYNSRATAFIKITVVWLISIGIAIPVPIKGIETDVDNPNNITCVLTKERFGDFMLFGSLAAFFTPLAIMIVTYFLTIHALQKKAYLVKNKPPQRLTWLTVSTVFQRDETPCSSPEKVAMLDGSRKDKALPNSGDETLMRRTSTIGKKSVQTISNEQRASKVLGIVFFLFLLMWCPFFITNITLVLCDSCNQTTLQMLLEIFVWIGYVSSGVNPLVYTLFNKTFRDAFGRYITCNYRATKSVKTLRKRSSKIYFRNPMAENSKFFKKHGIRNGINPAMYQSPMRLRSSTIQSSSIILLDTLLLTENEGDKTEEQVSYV
Chain of 5-hydroxytryptamine receptor 1E (P28566 whole entry): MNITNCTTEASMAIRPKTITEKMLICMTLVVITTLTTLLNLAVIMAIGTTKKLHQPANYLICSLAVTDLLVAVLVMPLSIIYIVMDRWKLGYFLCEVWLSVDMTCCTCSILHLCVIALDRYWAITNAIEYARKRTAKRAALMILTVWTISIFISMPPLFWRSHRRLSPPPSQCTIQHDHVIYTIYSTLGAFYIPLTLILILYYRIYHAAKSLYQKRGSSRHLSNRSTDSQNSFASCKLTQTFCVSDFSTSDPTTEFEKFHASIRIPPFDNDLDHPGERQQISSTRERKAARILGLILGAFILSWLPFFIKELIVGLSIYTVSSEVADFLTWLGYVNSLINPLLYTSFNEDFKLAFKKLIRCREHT
Chain of D(2) dopamine receptor (P14416 whole entry): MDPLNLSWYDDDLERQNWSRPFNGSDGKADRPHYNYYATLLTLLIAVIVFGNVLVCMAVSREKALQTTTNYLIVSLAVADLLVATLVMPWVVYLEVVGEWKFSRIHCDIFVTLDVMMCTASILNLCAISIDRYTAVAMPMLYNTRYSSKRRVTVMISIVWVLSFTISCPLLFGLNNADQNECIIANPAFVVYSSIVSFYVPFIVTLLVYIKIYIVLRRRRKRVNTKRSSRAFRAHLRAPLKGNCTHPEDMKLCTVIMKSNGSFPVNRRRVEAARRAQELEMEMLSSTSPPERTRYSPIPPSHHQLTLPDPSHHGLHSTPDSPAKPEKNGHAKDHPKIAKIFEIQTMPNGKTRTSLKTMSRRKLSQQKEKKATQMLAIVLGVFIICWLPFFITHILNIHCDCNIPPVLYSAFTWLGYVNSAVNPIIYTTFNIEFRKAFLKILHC
Chain of 5-hydroxytryptamine receptor 7 (P34969 whole entry): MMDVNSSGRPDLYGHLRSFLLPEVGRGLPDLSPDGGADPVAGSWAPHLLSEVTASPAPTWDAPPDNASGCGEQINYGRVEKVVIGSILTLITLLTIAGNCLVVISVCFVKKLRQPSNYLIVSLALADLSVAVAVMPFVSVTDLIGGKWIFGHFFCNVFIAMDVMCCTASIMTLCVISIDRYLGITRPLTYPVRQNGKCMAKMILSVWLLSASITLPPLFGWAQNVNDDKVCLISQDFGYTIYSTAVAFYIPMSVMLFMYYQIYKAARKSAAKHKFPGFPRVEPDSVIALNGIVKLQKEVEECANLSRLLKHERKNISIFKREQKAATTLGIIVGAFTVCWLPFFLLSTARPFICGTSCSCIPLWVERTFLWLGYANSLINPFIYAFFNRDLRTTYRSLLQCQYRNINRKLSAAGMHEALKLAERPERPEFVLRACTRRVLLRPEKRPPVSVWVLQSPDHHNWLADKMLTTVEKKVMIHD

As to `Cc1ccc2c(OCCN3CCN(Cc4cccc5cccnc45)CC3)cccc2n1`, the Ki (usually the dissociation constant of the complex between target and ligand, obtained from inhibition or displacement) in test [1] was more than 2510 nM; in [2] it was more than 10000 nM; in test [3], 3160 nM; in test [5], more than 10000 nM; in test [6] it was 0.794 nM; in test [8], 2000 nM. Further, the Ki is 1260 nM in [9]; 3160 nM in [10]; 316 nM in test [12]; 200 nM in [13]; 2000 nM in test [15]; 501 nM in test [16]. Besides, the Ki in [17] was more than 5010 nM; in test [18] it was 316 nM; in test [19], more than 10000 nM; in test [20], 1000 nM; in test [21], 3160 nM; in test [22], 1000 nM. Besides, the results for the IA in test [4], in [7] and in [14] were 0.3, 0 and 0, respectively. The Selectivity in test [11] stood at 251.
